Reference: ChEMBL document CHEMBL1124505, “Inhibition of aminopeptidases by peptides containing ketomethylene and hydroxyethylene amide bond replacements” (J Med Chem, 1989)
Values belong to the molecule of their own block, whether it stands above or below them.

What was measured:
[1] = molecular target: T1, Aminopeptidase B (Rattus norvegicus, UniProt O09175); test: (§1) Inhibition of aminopeptidase B or arginyl aminopeptidase purified from rat liver
T1 sequence (O09175 whole entry): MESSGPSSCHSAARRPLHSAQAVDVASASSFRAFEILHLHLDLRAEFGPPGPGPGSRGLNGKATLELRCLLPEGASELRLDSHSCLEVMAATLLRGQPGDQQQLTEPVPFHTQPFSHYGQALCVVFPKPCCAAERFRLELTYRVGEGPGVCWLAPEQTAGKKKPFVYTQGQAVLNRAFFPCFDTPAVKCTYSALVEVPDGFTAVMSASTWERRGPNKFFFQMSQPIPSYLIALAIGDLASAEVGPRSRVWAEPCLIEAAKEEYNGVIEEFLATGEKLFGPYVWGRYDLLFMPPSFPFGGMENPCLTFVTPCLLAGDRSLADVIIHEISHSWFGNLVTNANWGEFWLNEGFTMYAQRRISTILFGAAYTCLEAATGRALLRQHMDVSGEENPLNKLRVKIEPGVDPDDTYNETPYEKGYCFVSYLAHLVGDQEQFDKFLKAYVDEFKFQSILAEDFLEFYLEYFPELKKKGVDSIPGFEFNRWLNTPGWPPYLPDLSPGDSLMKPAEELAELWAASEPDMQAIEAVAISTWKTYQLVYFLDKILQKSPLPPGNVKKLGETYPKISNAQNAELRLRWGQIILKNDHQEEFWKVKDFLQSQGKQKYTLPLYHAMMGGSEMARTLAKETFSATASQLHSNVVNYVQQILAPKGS
Outline: (§2)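 Arginyl aminopeptidase purified from rat liver. Substrate L-arginine p-nitroanilide in 0.10 M PIPES, pH 7.0, with 0.20 M NaCl and 1 mM DTT, at 25 °C. Initial velocities read as p-nitroaniline release at 405 nm (E = 9620 L/mol·cm). Slow-binding inhibitors preincubated 15 min with enzyme before substrate was added; others started by adding enzyme.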

[2] = molecular target: T1, Aminopeptidase B; test: Competitive inhibition of aminopeptidase B or arginyl aminopeptidase purified from rat liver; Ki value reporting the slope effect(Kis); outline: as §2
[3] = molecular target: T2, Renin (Homo sapiens, UniProt P00797); test: Inhibition of enzyme renin
T2 sequence (P00797 whole entry): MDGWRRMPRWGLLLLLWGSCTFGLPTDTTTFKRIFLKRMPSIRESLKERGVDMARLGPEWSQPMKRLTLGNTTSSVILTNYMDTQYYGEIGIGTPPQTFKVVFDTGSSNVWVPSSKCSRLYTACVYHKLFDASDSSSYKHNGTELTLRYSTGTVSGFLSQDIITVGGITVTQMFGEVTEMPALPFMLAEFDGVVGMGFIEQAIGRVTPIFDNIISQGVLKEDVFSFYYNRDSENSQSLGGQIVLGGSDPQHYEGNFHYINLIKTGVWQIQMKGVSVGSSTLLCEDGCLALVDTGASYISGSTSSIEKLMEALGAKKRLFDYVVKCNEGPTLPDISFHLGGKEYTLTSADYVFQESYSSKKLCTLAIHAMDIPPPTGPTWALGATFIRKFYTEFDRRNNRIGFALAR

[4] = molecular target: T1, Aminopeptidase B; test: as §1; assay type: tissue-based
Outline: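 Initial rates taken as p-nitroaniline release at 405 nm. Slow-binding inhibitors were preincubated with enzyme 15 min before substrate was added; others were started with enzyme.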

[5] = molecular target: T1, Aminopeptidase B; test: Competitive inhibition of aminopeptidase B or arginyl aminopeptidase purified from rat liver; outline: as §2
[6] = molecular target: Pancreatic elastase (Sus scrofa, UniProt P08419+P00772); test: Inhibition of porcine pancreatic elastase; assay type: protein assay
[7] = molecular target: T1, Aminopeptidase B; test: Non-competitive inhibition of aminopeptidase B or arginyl aminopeptidase purified from rat liver; Ki value reporting the Kid; outline: as §2
[8] = molecular target: T1, Aminopeptidase B; test: Non-competitive inhibition of aminopeptidase B or arginyl aminopeptidase purified from rat liver; Ki value reporting the intercept effect(Kii); outline: as §2
[9] = molecular target: T1, Aminopeptidase B; test: Non-competitive inhibition of aminopeptidase B or arginyl aminopeptidase purified from rat liver; Ki value reporting the slope effect(Kis); outline: as §2

Structure (SMILES): CC(CC(=O)[C@@H](N)CCCCN)C(=O)O (stereo partly specified)
Ki [2]: 2 µM

Structure (SMILES): CC(C)C[C@H](CN[C@H](CC(C)C)C(=O)N[C@H](C(=O)N[C@@H](Cc1ccc(O)cc1)C(=O)O)C(C)C)NC(=O)C(Cc1c[nH]cn1)NC(=O)[C@H](Cc1ccccc1)NC(=O)[C@@H]1CCCN1C(=O)C(N)Cc1c[nH]cn1 (stereo in doubt)
Ki [3]: 1 µM

Structure (SMILES): NC(N)=NCCC[C@H](N)C(=O)C[C@@H](Cc1ccccc1)C(=O)O
Ki [4]: 0.0025 µM

Structure (SMILES): CC(C)CCNC(=O)[C@@H](NC(=O)[C@H](C)CC(=O)[C@@H](N)CC(C)C)C(C)C
IC50 [5]: > 400 µM

Structure (SMILES): COC(=O)CCC(=O)C(C)NC(=O)c1ccccc1 (stereo unspecified)
Ki [6]: 4200 µM

Structure (SMILES): N=C(N)NCCC[C@H](N)C(=O)C[C@@H](Cc1ccc(O)cc1)C(=O)O
Ki [4]: 0.00084 µM

Structure (SMILES): CC(C)CC(N)C(=O)CC(C)C(=O)O (stereo unspecified)
Ki [2]: 130 µM

Structure (SMILES): NCCCC[C@H](N)C(=O)CC(Cc1ccccc1)C(=O)O (stereo partly specified)
Ki [2]: 0.004 µM

Next, values leading:

IC50 [1]: > 600 µM
Structure (SMILES): CC(C)CCNC(=O)C(NC(=O)C(Cc1ccccc1)CC(O)C(N)CC(C)C)C(C)C (stereo unspecified)

Ki [4]: 0.014 µM
Structure (SMILES): CC(C)C[C@H](NC(=O)[C@@H](O)[C@H](N)Cc1ccccc1)C(=O)O [UBENIMEX]

Ki [2]: 36 µM
Structure (SMILES): CC(C)CCNC(=O)[C@@H](NC(=O)[C@H](CC(=O)[C@@H](N)CC(C)C)Cc1ccccc1)C(C)C

Ki [2]: 0.17 µM
Structure (SMILES): CC(C)C[C@H](N)C(=O)CC(Cc1ccccc1)C(=O)O (stereo partly specified)

Ki [2]: 0.77 µM
Structure (SMILES): CC(C)C[C@@H](N)C(=O)CC(Cc1ccccc1)C(=O)O (stereo partly specified)

Ki [7]: 2.8 µM
Ki [8]: 2 µM
Ki [9]: 8.8 µM
Structure (SMILES): CC(CC(=O)[C@@H](N)CCCCN)C(=O)NC(Cc1ccccc1)C(=O)O (stereo partly specified)
